Data from article PMC5563391 (Investigational new drugs, 2015).

Key:
[1] = Phase 1 pharmacokinetics of ilorasertib in plasma; format: in vivo, human; conditions: for AUC(0-t) / half-life / AUC(0-inf): human, plasma, po; for half-life: 480 mg, t1/2, arm B, oral twice weekly
How it was run: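 Arm A patients took oral test compound once weekly, in the morning, on days 1, 8 and 15 of 28-day cycles, at 10–690 mg. Plasma was sampled intensively up to 72 h after dosing on days 1 and 15. Noncompartmental analysis gave Cmax, Tmax, t½, AUCt and AUC∞, plus dose-normalized values. Results are summarized by dose level as mean ± SD, with individual values where N=1.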

[2] = tested on: patients with hematologic malignancies; assay: Phase 1 safety and tolerability; format: in vivo
How it was run: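 Four arms each ran 28-day cycles: oral once weekly (A), oral twice weekly (B), oral once weekly with IV/SC azacitidine on days 1–7 (C), and IV once weekly (D). Dose escalation followed a modified continual reassessment method, with MTD defined as a 30% DLT rate by logistic regression. Toxicity was graded continuously by CTCAE v4.0, with labs, ECG, MUGA/echocardiogram and vital signs monitored.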

[3] = tested on: peripheral blood mononuclear cells; assay: Cell cycle analysis by flow cytometry; format: in vivo, human; conditions: arm A
How it was run: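 Adults with hematologic malignancies received oral test compound once weekly on days 1, 8 and 15 of 28-day cycles, at doses from 10 to 690 mg. Blood for pharmacodynamics was drawn alongside pharmacokinetic samples. Peripheral blood mononuclear cells were analysed by flow cytometry for the percentage of cells with 2N, 4N or >4N DNA. Only patients with enough cycling cells at baseline were evaluable.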

[4] = tested on: placental growth factor (PlGF); assay: Placental growth factor concentration, biomarker of VEGF receptor inhibition; format: in vivo, human; conditions: arm A
How it was run: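 Arm A patients received oral test compound once weekly on days 1, 8 and 15 of 28-day cycles, at 10–690 mg. At designated time points after the first dose, blood for PlGF measurement was collected together with pharmacokinetic samples. The change from baseline in PlGF was assessed against dose.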

[5] = tested on: patients with advanced hematologic malignancies; assay: Clinical response; format: in vivo, human
How it was run: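 Patients received the test compound in one of four arms, each on a 28-day cycle. Arm A took it orally once weekly on days 1, 8 and 15, and arm B orally on days 1, 2, 8, 9, 15 and 16. Arm C added IV or SC azacitidine on days 1–7 to the once-weekly oral schedule. Arm D received it IV on days 1, 8 and 15. Response used revised International Working Group criteria, or NCCN guidelines for CML.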

Nc1ncc(-c2cnn(CCO)c2)c2scc(-c3ccc(NC(=O)Nc4cccc(F)c4)cc3)c12 [Ilorasertib]
AUC(0-t) ([1]; 440 mg): 13500 ± 7520 ng·h/mL | half-life ([1]; day 1, N=7): 14.9 ± 3.2 h | half-life ([1]; day 15, N=7): 15.3 ± 5.1 h | AUC(0-inf) ([1]; 540 mg): 6010 ± 1230 ng·h/mL | AUC(0-t) ([1]; 540 mg, AUC0–24, arm A, oral once weekly, first dose, N=3, mean ± SD): 5800 ± 1080 ng·h/mL | AUC(0-inf) ([1]; 640 mg): 20300 ± 15000 ng·h/mL | AUC(0-t) ([1]; 640 mg, AUC0–24, arm A, oral once weekly, first dose, N=6, mean ± SD): 19700 ± 14800 ng·h/mL | AUC(0-inf) ([1]; 690 mg): 8460 ng·h/mL | renal excretion of ilorasertib as the parent drug ([1]; in vivo): negligible | dose proportionality of Cmax and AUC∞ ([1]; oral, 80- to 690-mg dose range): generally dose proportional | patients reporting grade 3 or 4 adverse events ([2]; 42 of 52 patients): 80.8% | patients reporting at least 1 treatment-emergent adverse event ([2]; 51 of 52 patients): 98.1% | grade 3/4 adverse event: anemia ([2]; 52 patients, all arms): 13.5% | grade 3/4 adverse event: hypertension ([2]; 52 patients, all arms): 28.8% | grade 3/4 adverse event: hypokalemia ([2]; 52 patients, all arms): 15.4% | grade 3/4 adverse event: hypophosphatemia ([2]; 52 patients, all arms): 11.5% | grade 3 or 4 adverse events related to ilorasertib: hypertension ([2]; 52 patients, all arms): 17.3% | grade 3 or 4 adverse events related to ilorasertib: pancreatitis ([2]; 52 patients, all arms): 3.8% | grade 3 or 4 adverse events related to ilorasertib: proteinuria ([2]; 52 patients, all arms): 3.8% | Treatment-emergent adverse events, any grade: Anemia ([2]; all arms, N=52): 7 (13.5) n (%) | Treatment-emergent adverse events, any grade: Any event ([2]; all arms, N=52): 51 (98.1) n (%) | Treatment-emergent adverse events, any grade: Arthralgia ([2]; all arms, N=52): 8 (15.4) n (%) | Treatment-emergent adverse events, any grade: Bone pain ([2]; all arms, N=52): 8 (15.4) n (%) | Treatment-emergent adverse events, any grade: Decreased appetite ([2]; all arms, N=52): 8 (15.4 n (%) | Treatment-emergent adverse events, any grade: Diarrhea ([2]; all arms, N=52): 23 (44.2) n (%) | Treatment-emergent adverse events, any grade: Epistaxis ([2]; all arms, N=52): 7 (13.5) n (%) | Treatment-emergent adverse events, any grade: Fatigue ([2]; all arms, N=52): 11 (21.2) n (%) | Treatment-emergent adverse events, any grade: Headache ([2]; all arms, N=52): 8 (15.4) n (%) | Treatment-emergent adverse events, any grade: Hypertension ([2]; all arms, N=52): 17 (32.7) n (%) | Treatment-emergent adverse events, any grade: Hypokalemia ([2]; all arms, N=52): 18 (34.6) n (%) | Treatment-emergent adverse events, any grade: Hypomagnesemia ([2]; all arms, N=52): 10 (19.2) n (%) | Treatment-emergent adverse events, any grade: Hypophosphatemia ([2]; all arms, N=52): 9 (17.3) n (%) | Treatment-emergent adverse events, any grade: Nausea ([2]; all arms, N=52): 23 (44.2) n (%) | Treatment-emergent adverse events, any grade: Peripheral edema ([2]; all arms, N=52): 11 (21.2) n (%) | Treatment-emergent adverse events, any grade: Proteinuria ([2]; all arms, N=52): 19 (36.5) n (%) | Treatment-emergent adverse events, any grade: Pyrexia ([2]; all arms, N=52): 8 (15.4) n (%) | Treatment-emergent adverse events, any grade: Vomiting ([2]; all arms, N=52): 10 (19.2) n (%) | Treatment-emergent adverse events, grade 3/4: Acute renal failure ([2]; all arms, N=52): 3 (5.8) n (%) | Treatment-emergent adverse events, grade 3/4: Anemia ([2]; all arms, N=52): 7 (13.5) n (%) | Treatment-emergent adverse events, grade 3/4: Any grade 3/4 event ([2]; all arms, N=52): 42 (80.8) n (%) | Treatment-emergent adverse events, grade 3/4: Bacteremia ([2]; all arms, N=52): 3 (5.8) n (%) | Treatment-emergent adverse events, grade 3/4: Febrile neutropenia ([2]; all arms, N=52): 4 (7.7) n (%) | Treatment-emergent adverse events, grade 3/4: Fungal pneumonia ([2]; all arms, N=52): 4 (7.7) n (%) | Treatment-emergent adverse events, grade 3/4: Hypertension ([2]; all arms, N=52): 15 (28.8) n (%) | Treatment-emergent adverse events, grade 3/4: Hypokalemia ([2]; all arms, N=52): 8 (15.4) n (%) | Treatment-emergent adverse events, grade 3/4: Hypophosphatemia ([2]; all arms, N=52): 6 (11.5) n (%) | Treatment-emergent adverse events, grade 3/4: Hypotension ([2]; all arms, N=52): 3 (5.8) n (%) | Treatment-emergent adverse events, grade 3/4: Pneumonia ([2]; all arms, N=52): 4 (7.7) n (%) | Treatment-emergent adverse events, grade 3/4: Proteinuria ([2]; all arms, N=52): 4 (7.7) n (%) | Treatment-emergent adverse events, grade 3/4: Sepsis ([2]; all arms, N=52): 3 (5.8) n (%) | DLTs ([2]; arm A, PO once weekly monotherapy, 640 mg, 6 patients): Grade 3 pancreatitis ^a | recommended phase 2 dose (RPTD) ([2]; arm A, oral monotherapy once weekly): 540 mg | DLTs ([2]; arm B, 320 or 480 mg twice weekly): No DLTs | recommended phase 2 dose (RPTD) ([2]; arm B, oral monotherapy twice weekly): 480 mg | DLTs ([2]; arm D, IV once weekly, 32 mg): No DLTs | association between ilorasertib dose and cell cycle arrest [3]: No association | increase in the number of cells with 4N DNA and polyploidy ([3]; 9 patients with sufficient cycling cells at baseline): ≥ 2 fold | increase in PlGF ([4]; after the first dose, dose range 10 to 690 mg): ≥ 2 fold | relationship between dose and the magnitude of change in PlGF [4]: no apparent relationship | patients with a best response of stable disease ([5]; 52 patients): Twelve | patients with an objective response ([5]; AML patients, among 52 patients): 3 | patients with CR with incomplete blood count recovery (CRi) ([5]; AML, arm A, 640 mg, end of cycle 1): 1 | patients with complete response (CR) ([5]; AML, arm A, 690 mg, end of cycle 8): 1 | patients with partial response ([5]; AML, arm B, 480 mg, end of cycle 2): 1
